In ChEMBL document CHEMBL5608231, “Lysineless HiBiT and NanoLuc Tagging Systems as Alternative Tools for Monitoring Targeted Protein Degradation” (ACS Med Chem Lett, 2024):
Calls of active or inactive are those of the source. The rule behind the calls is not given here. Residues, ends and D or L forms follow the SMILES beside them.

Assays:
[1] = Binding affinity to His-tagged LgBiT (unknown origin) incubated for 30 mins by Nano-Glo luciferase based luminescence analysis; set-up: species or system Homo sapiens
In short: (§1)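 Equilibrated 30 min at room temperature, then Nano-Glo substrate was added and luminescence read. EC50 from a three-parameter agonist fit; at least 3 technical replicates.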

[2] = Binding affinity to LgBiT (unknown origin) incubated for 30 mins by Nano-Glo luciferase based luminescence analysis; set-up: species or system Homo sapiens; in short: as §1
[3] = Binding affinity to His-tagged LgBiT (unknown origin) incubated for 30 mins measured after subtracting LgBiT signal in presence of PBS by Nano-Glo luciferase based luminescence analysis; set-up: species or system Homo sapiens
In short: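 Incubated 30 min, then Nano-Glo substrate was added and luminescence read. The LgBiT-only (PBS) baseline was subtracted before the three-parameter agonist fit.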

[4] = Binding affinity to His-tagged LgBiT (unknown origin) immobilized on chip surface with surface density of 3000 pg/mm2 by grating-coupled interferometry; set-up: species or system Homo sapiens
In short: (§2)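 His-LgBiT, purified in-house from E. coli BL21(DE3), captured at 50 µg/mL in PBS on a Ni-charged PCP-NTA chip. Two flow channels reached 3000 and 1000 pg/mm2. Kinetics were run in 0.01 M HEPES, 0.15 M NaCl, 0.05% P20, pH 7.4. kon and koff came from a global association-then-dissociation fit.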

[5] = species on record: Homo sapiens; experiment: Binding affinity to His-tagged LgBiT (unknown origin) assessed as on-rate constant protein immobilized on chip surface with surface density of 3000 pg/mm2 by grating-coupled interferometry; in short: as §2
[6] = species on record: Homo sapiens; experiment: Binding affinity to His-tagged LgBiT (unknown origin) assessed as off-rate constant protein immobilized on chip surface with surface density of 3000 pg/mm2 by grating-coupled interferometry; in short: as §2
[7] = Binding affinity to His-tagged LgBiT (unknown origin) immobilized on chip surface with surface density of 1000 pg/mm2 by grating-coupled interferometry; set-up: species or system Homo sapiens; in short: as §2
[8] = species on record: Homo sapiens; experiment: Binding affinity to His-tagged LgBiT (unknown origin) assessed as on-rate constant protein immobilized on chip surface with surface density of 1000 pg/mm2 by grating-coupled interferometry; in short: as §2
[9] = species on record: Homo sapiens; experiment: Binding affinity to His-tagged LgBiT (unknown origin) assessed as off-rate constant protein immobilized on chip surface with surface density of 1000 pg/mm2 by grating-coupled interferometry; in short: as §2
[10] = biological target: T1, von Hippel-Lindau disease tumor suppressor/Receptor-interacting serine/threonine-protein kinase 1 (Homo sapiens, UniProt Q13546+P40337); experiment: PROTAC activity at VHL/wild type nLuc-fused N-terminal RIPK1 kinase domain (unknown origin) expressed in HEK293T cells assessed as induction of protein degradation measured after 24 hrs in presence of furimazine substrate by Nano-Glo luciferase based luminescence analysis relative to control; assay type: cell-based
In short: (§3)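 HEK293T cells transiently transfected with nLuc (WT or K0)-RIPK1 kinase domain (1-324) through a 24-residue linker, expressed 24–36 h. Replated at 20,000 cells/well in Opti-MEM with 4% FBS. Treated 24 h with 1.6–1,000 nM (5-fold, 1% DMSO). Medium removed, Nano-Glo substrate 1:100 in PBS added, live-cell luminescence read. Three-parameter inhibitor fit; at least two biological batches.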
Target sequence in this assay (P40337 whole entry, looked up, the tested form may be a part): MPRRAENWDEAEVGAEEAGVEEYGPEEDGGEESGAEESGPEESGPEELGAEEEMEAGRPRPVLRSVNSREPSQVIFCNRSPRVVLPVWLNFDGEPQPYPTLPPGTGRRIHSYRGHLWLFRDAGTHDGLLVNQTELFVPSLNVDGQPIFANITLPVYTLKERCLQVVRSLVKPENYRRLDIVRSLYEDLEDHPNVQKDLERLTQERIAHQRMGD
Target sequence in this assay (Q13546 whole entry, looked up, the tested form may be a part): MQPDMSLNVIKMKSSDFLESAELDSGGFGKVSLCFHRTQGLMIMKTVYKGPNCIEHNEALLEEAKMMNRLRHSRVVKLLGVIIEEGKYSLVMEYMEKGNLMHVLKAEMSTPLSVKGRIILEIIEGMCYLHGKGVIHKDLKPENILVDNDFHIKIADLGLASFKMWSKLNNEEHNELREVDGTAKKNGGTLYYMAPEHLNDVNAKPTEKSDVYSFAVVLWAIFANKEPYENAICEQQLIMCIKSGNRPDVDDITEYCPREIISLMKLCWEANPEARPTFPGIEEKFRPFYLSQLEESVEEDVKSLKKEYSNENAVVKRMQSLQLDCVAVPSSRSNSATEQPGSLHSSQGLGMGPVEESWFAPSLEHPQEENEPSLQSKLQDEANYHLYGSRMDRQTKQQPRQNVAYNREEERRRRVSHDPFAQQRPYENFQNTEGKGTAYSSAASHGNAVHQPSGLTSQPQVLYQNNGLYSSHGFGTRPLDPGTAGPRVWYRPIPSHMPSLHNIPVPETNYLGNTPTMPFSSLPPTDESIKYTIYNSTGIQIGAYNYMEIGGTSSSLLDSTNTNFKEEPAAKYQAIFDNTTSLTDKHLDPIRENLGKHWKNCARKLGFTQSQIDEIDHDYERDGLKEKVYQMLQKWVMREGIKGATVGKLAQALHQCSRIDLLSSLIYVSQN

[11] = biological target: T1, von Hippel-Lindau disease tumor suppressor/Receptor-interacting serine/threonine-protein kinase 1; experiment: PROTAC activity at VHL/wild type nLuc-fused N-terminal RIPK1 kinase domain (unknown origin) expressed in HEK293T cells assessed as induction of protein degradation at 1.6 to 1000 nM measured after 24 hrs by immunoblot analysis; assay type: cell-based; settings: dose 1.6-1000 nM
In short: (§4)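 HEK293T cells transfected with nLuc (WT or K0)-RIPK1 kinase domain, plated in 12-well plates and treated 24 h. Lysed in RIPA with protease/phosphatase inhibitors and benzonase. 20 µg protein run on SDS-PAGE and transferred to PVDF. Probed overnight at 4 °C with anti-RIPK1 (1:1000) and β-actin (1:4000), then HRP secondary and ECL.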
Target sequence in this assay (P40337 whole entry, looked up, the tested form may be a part): as the sequence (P40337 whole entry, looked up, the tested form may be a part) above
Target sequence in this assay (Q13546 whole entry, looked up, the tested form may be a part): as the sequence (Q13546 whole entry, looked up, the tested form may be a part) above

[12] = biological target: T1, von Hippel-Lindau disease tumor suppressor/Receptor-interacting serine/threonine-protein kinase 1; experiment: PROTAC activity at VHL/nLucK0-fused N-terminal RIPK1 kinase domain (unknown origin) expressed in HEK293T cells assessed as induction of protein degradation at 1.6 to 1000 nM measured after 24 hrs by immunoblot analysis; assay type: cell-based; settings: dose 1.6-1000 nM; in short: as §4
Target sequence in this assay (P40337 whole entry, looked up, the tested form may be a part): as the sequence (P40337 whole entry, looked up, the tested form may be a part) above
Target sequence in this assay (Q13546 whole entry, looked up, the tested form may be a part): as the sequence (Q13546 whole entry, looked up, the tested form may be a part) above

[13] = biological target: T1, von Hippel-Lindau disease tumor suppressor/Receptor-interacting serine/threonine-protein kinase 1; experiment: PROTAC activity at VHL/wild type nLuc-fused N-terminal RIPK1 kinase domain (unknown origin) expressed in HEK293T cells assessed as induction of protein degradation measured after 24 hrs in presence of furimazine substrate by Nano-Glo luciferase based luminescence analysis; assay type: cell-based; in short: as §3
Target sequence in this assay (Q13546 whole entry, the tested form may be a part): as the sequence (Q13546 whole entry, looked up, the tested form may be a part) above
Target sequence in this assay (P40337 whole entry, the tested form may be a part): as the sequence (P40337 whole entry, looked up, the tested form may be a part) above

[14] = biological target: T1, von Hippel-Lindau disease tumor suppressor/Receptor-interacting serine/threonine-protein kinase 1; experiment: PROTAC activity at VHL/nLucK0-fused N-terminal RIPK1 kinase domain (unknown origin) expressed in HEK293T cells assessed as induction of protein degradation measured after 24 hrs in presence of furimazine substrate by Nano-Glo luciferase based luminescence analysis; assay type: cell-based; in short: as §3
Target sequence in this assay (Q13546 whole entry, the tested form may be a part): as the sequence (Q13546 whole entry, looked up, the tested form may be a part) above
Target sequence in this assay (P40337 whole entry, the tested form may be a part): as the sequence (P40337 whole entry, looked up, the tested form may be a part) above

Row | EC50 [3] | K [5] | K [6] | K [8] | K [9] | SMILES | further results
1 | 16 nM | 3.6 10^5/M/s | 6.7 10^-3/s | 7.7 10^5/M/s | 5 10^-4/s | CC[C@H](C)[C@H](NC(=O)[C@H](CCCNC(=N)N)NC(=O)[C@H](CCCNC(=N)N)NC(=O)[C@H](Cc1ccccc1)NC(=O)[C@H](CC(C)C)NC(=O)[C@H](CCCNC(=N)N)NC(=O)[C@H](Cc1c[nH]c2ccccc12)NC(=O)CNC(=O)[C@H](CO)NC(=O)[C@@H](N)C(C)C)C(=O)N[C@@H](CO)C(=O)O (H-VSGWRLFRRIS-OH) | EC50 [1]: 8.7 nM; EC50 [2]: 6.2 nM; Kd [4]: 1.8 nM; Kd [7]: 0.7 nM
2 |  |  |  |  |  | Cc1ncsc1-c1ccc([C@H](C)NC(=O)[C@@H]2C[C@@H](O)CN2C(=O)[C@@H](NC(=O)CCCCCCCCCCC(=O)NCCCn2cc(-c3ccc4c(c3)CCN4C(=O)Cc3cccc(OC(F)(F)F)c3)c3c(N)ncnc32)C(C)(C)C)cc1 | %max [10]: 91.5%; Activity [11]: Active; Activity [12]: Active
3 |  |  |  |  |  | Cc1ncsc1-c1ccc([C@H](C)NC(=O)[C@H]2C[C@H](O)CN2C(=O)[C@@H](NC(=O)CCCCCCCCCCC(=O)NCCCn2cc(-c3ccc4c(c3)CCN4C(=O)Cc3cccc(OC(F)(F)F)c3)c3c(N)ncnc32)C(C)(C)C)cc1 | DC50 [13]: Not Active; DC50 [14]: Not Active
4 | 24 nM | 3 10^5/M/s | 1.4 10^-3/s | 7.5 10^5/M/s | 1.3 10^-3/s | CC[C@H](C)[C@H](NC(=O)[C@H](CCCCN)NC(=O)[C@H](CCCCN)NC(=O)[C@H](Cc1ccccc1)NC(=O)[C@H](CC(C)C)NC(=O)[C@H](CCCNC(=N)N)NC(=O)[C@H](Cc1c[nH]c2ccccc12)NC(=O)CNC(=O)[C@H](CO)NC(=O)[C@@H](N)C(C)C)C(=O)N[C@@H](CO)C(=O)O | 
